From PubChem
Most compounds without a hit are left out; they make up all but 2.4% or so of the library.
dFosB act: activators of delta FosB homodimer, primary screen, biochemical, fluorescence polarization, TAMRA-CDK5 oligo, single point. AID 493131, 2011. 340,000 tested, 0.99% active. activation, % at 25 µM. Protein FosB (Mus musculus), P13346. purified delta FosB; percent of positive-control signal above neutral wells;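 active means mean activation above about 17%, with every replicate also reaching it, limit read from the data, passing the limit was not always enough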
Rtt109 HAT inh: inhibitors of C. albicans Rtt109/Vps75 HAT, primary screen, biochemical, ThioGlo CoA-SH fluorescence, plate reader; Histone acetyltransferase RTT109 (Candida albicans (strain SC5314 / ATCC MYA-2876)), …; purified Rtt109/Vps75, 4 h; inhibition, % at 34.9 µM; 330,000 tested, 0.16% active; AID 540336, 2011;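 active means inhibition of at least 50% in every replicate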
Target sequence (Q5AAJ8 whole entry, looked up): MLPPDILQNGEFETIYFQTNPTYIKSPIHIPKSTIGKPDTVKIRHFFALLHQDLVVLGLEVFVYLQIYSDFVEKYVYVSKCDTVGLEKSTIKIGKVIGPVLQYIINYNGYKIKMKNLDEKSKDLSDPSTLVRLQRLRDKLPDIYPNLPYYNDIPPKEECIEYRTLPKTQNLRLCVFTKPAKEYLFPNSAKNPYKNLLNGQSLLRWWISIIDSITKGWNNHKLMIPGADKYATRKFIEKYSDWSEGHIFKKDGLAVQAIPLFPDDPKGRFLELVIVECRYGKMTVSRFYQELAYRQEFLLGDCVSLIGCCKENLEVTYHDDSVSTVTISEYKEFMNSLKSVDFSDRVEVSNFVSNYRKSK
GSIS activator: GLuc luminescence reporter in INS-1E cells, primary screen for activators of glucose-dependent secretion of insulin | 370,000 tested, 0.61% active | INS-1E GLuc reporter insulin secretion, 2-3 h | AID 743287, 2014 | activation, % at 16.6 µM;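 active means lowest replicate activation of at least 40%, so every replicate reaches that level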;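 further: 0% = median of neutral control wells and 100% = median of IBMX positive control wells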
Cneo AK release: Cryptococcus neoformans cell lysis inducers, primary screen, AK release luminescence, single concentration; AID 651654, 2012; 360,000 tested, 0.2% active; lysis activity, % at 15 µM; C. neoformans lysis, adenylate kinase release luminescence, 4 h; normalised: neutral wells 0, clomiphene wells 100;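 active means mean lysis activity across replicates of at least 80%, whatever share of replicates individually reach that level; inactive means mean lysis activity below 80%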
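Assay system: Cryptococcus neoformans yeast cells / Dosing: single-point compound dose / Timing: 4 h at 37 °C static, read 1 h later / Measured by: luminescence of released adenylate kinase using an AK detection reagent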
Env fusion inh: inhibitors of HIV-1 Env-driven cell-cell fusion, primary screen, HeLa-JRFL effector, CEM21 target cells, luciferase; 360,000 tested, 1.1% active; inhibition, % at 12.3 µM;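 active means mean replicate inhibition score of at least 50 and every replicate individually at or above 50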;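 further: 0% = plate neutral controls and 100% = maraviroc near 300 nM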
miR122 inh: miR-122 Renilla sensor signal increase in Huh7, primary screen, miR-122 inhibitor project, cell-based, single point, plate reader; Huh7 miR-122 Renilla luciferase sensor, 48 h; neutral wells = 0, positive control = 100; 340,000 tested, 0.3% active; activation (reporter increase), % at 12.5 µM;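 active means mean replicate activation score at least 90 and every replicate individually at or above 90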;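 further: higher luciferase means less miR-122 activity so hits act as miR-122 inhibitors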
Numbers without * were called inactive; i = inactive; . = not tested or not shown; [ ] = remark or other dose.

SMILES	dFosB act	Rtt109 HAT inh	GSIS activator	Cneo AK release	Env fusion inh	miR122 inh
COc1ccc2c3c([nH]c2c1)[C@H](CO)N(C)CC31CN(C(=O)Nc2c(C)noc2C)C1	.	.	7.0	.	.	.
COCC#Cc1cnc2c(c1)C(=O)N([C@@H](C)CO)C[C@@H](C)[C@H](CN(C)S(C)(=O)=O)O2	.	.	5.8	0.2	.	0.2[16.7 µM]
CC(=O)Nc1nc(-c2ccc3c(c2)CC(C)N3C(=O)C2CC2)c(C)s1 (stereo not given)	-15.4	2.0	-2.2	35.1	58.6*	0.1
COCC(=O)N(C)C[C@@H]1Oc2cc(C#CC3CCCC3)ccc2S(=O)(=O)N([C@@H](C)CO)C[C@H]1C	.	.	-9.7	.	6.9[16.7 µM]	10.5[16.7 µM]
O=c1nc(-c2ccccc2)c2ccccc2[nH]1	6.7	-21.2	.	115.6*	.	0.4
O=C(Nc1cccc(S(=O)(=O)N2CCOCC2)c1)[C@@H]1CCCN1S(=O)(=O)c1ccc(Cl)cc1	-10.9	1.2	-15.7	.	61.8*	.
O=C(C[C@H]1CC[C@@H](NC(=O)c2ccncc2)[C@H](CO)O1)Nc1ccc(-c2ccccc2)cc1	.	.	6.0	.	.	.
O=C(NCC[C@H]1CC[C@@H](NC(=O)c2cccnc2)[C@H](CO)O1)Nc1ccc(C(F)(F)F)cc1	.	.	5.1	-29.4	25.4[16.7 µM]	.
CC(C)C(=O)Nc1cccc(COc2ccc(CN(Cc3ccccc3)C(=O)OC(C)(C)C)cc2)c1	-6.1	1.5	-21.0	-7.7	58.2*	-7.0
CSc1nc2ccc(S(=O)(=O)NC3CCCCC3)cc2s1	-10.6	5.1	.	.	.	175.3*
C[C@H]1CCCCO[C@@H](CN(C)S(=O)(=O)c2cccs2)[C@@H](C)CN([C@@H](C)CO)C(=O)c2cc(NS(=O)(=O)c3ccccc3)ccc2O1	.	.	-39.0	0.0	62.5*[16.7 µM]	-2.9[16.7 µM]
C[C@H](NC(=O)N(C)C[C@@H]1OCc2ccccc2-c2c(n(C)c3ccccc23)C(=O)N([C@H](C)CO)C[C@@H]1C)c1ccccc1	.	.	-2.5	-2.3	43.2[16.7 µM]	.
Cc1ccc(/C=C/c2ccc(N(C)C)cc2)[n+](C)c1	9.6	0.7	-42.8	0.1	24.4	.
Cc1ccc(SCCCCN2CCOCC2)cc1	-4.6	-1.9	2.3	3.0	11.2	7.9
Cc1cccc2cc(-c3nc4c(C)cccn4c3NCc3ccco3)c(=O)[nH]c12	-2.4	-2.3	-24.4	0.4	.	7.6
O=S1(=O)c2ccccc2OC(COCc2ccccc2)CN1C1CC1 (stereo not given)	-6.8	5.4	109.2*	-0.2	-12.4	10.8
COc1ccc2c(C)cc(SCC(=O)Nc3cc(C(N)=O)cc(C(N)=O)c3)nc2c1	67.6*	-0.5	8.0	40.9	2.0	-11.7
Cc1ccc(Cl)cc1NC(=S)N(CCCN1CCOCC1)Cc1ccccn1	-4.1	8.6	-0.8	-1.0	-4.2	160.3*
O=C(C[C@@H]1CC[C@H](NC(=O)Cc2cccnc2)[C@@H](CO)O1)Nc1ccccc1	.	.	13.7	.	.	.
C[C@@H]1CN([C@@H](C)CO)C(=O)Cc2cc(NC(=O)CCCCCC(=O)Nc3ccccc3N)ccc2O[C@H]1CN(C)C(=O)Nc1ccccc1	.	.	5.6	.	.	.
CCCC(=O)Nc1ccc2c(c1)C(=O)N(C)C[C@H](OC)[C@@H](C)CN(C(=O)c1cccnc1)[C@@H](C)CO2	.	.	2.3	82.4*	.	.
Cc1nn(C2CCS(=O)(=O)C2)c(Cl)c1/C=C/C(=O)OCC(=O)c1cc(C)n(-c2ccc(F)cc2)c1C (stereo not given)	4.7	-3.9	-2.5	.	55.0*	-16.0
COCCCn1c(C(=O)Nc2ccc3c(c2)OCO3)cc2c(=O)n3cccc(C)c3nc21	.	.	-1.7	2.0	63.5*	2.9
N#CCc1ccc(NS(=O)(=O)c2ccc(C3CCCCC3)cc2)cc1	2.3	19.2	-45.8	-1.9	.	182.4*
O=C(C[C@H]1CC[C@H](NC(=O)c2ccccc2)[C@H](CO)O1)NCc1ccncn1	.	.	-2.6	-2.6	-0.1[16.7 µM]	.
